Key:
Candida albicans [1] = assay: Synergistic antifungal activity against Candida albicans ATCC 90028 at 5 ug/ml after 48 hrs in presence of 5 ug/ml fluconazol by checkerboard assay relative to control; format: functional; conditions: ATCC 90028, 48 h, read-out: GI
Method in brief: (§1)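 Checkerboard in C. albicans ATCC 90028, inoculum prepared per CLSI M27-A3 in RPMI. Fluconazole serially diluted 80-1.25 µg/mL across the plate against the partner compound at 80-1.25 µg/mL final. Incubated 48 h at 35°C. Metabolic activity read by XTT reduction at 475 nm (660 nm reference), given as % of the untreated growth control.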

Candida albicans [2] = assay: Synergistic antifungal activity against Candida albicans ATCC 90028 at 80 ug/ml after 48 hrs in presence of 2.5 ug/ml fluconazol by checkerboard assay relative to control; format: functional
Method in brief: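 Checkerboard microdilution (M27-A3) on C. albicans ATCC 90028 in RPMI 1640: fluconazole (80-1.25 µg/mL) crossed with tetrazole (80-1.25 µg/mL final), incubated at 35°C for 48 h. Growth by OD405 at 18 and 48 h, endpoint taken as 100% inhibition. FIC index = sum of the two agents' FICs; <1 synergism, >1 antagonism.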

Candida albicans [3] = assay: Synergistic antifungal activity against Candida albicans ATCC 90028 at 80 ug/ml after 48 hrs in presence of 80 ug/ml fluconazol by checkerboard assay relative to control; format: functional; conditions: ATCC 90028, 48 h, read-out: GI; method in brief: as §1
Caco-2 = assay: Cytotoxicity against human Caco2 cells assessed as reduction in cell viability at 16 ug/ml after 18 hrs by XTT assay ralative to control; format: cell-based; conditions: caco-2, 18 h
Method in brief: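 Caco-2 cells were exposed to compound at 256, 16 or 0.0313 µg/mL for 18 h, then given XTT reagent for 4–6 h. Absorbance was read at 475 nm with a 660 nm reference, and viability and toxicity were expressed as %. CC50 was taken as the concentration giving 50% viability loss. Means ± SD of three independent experiments, samples in duplicate.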

Candida albicans [4] = assay: Synergistic antifungal activity against Candida albicans ATCC 90028 at 40 ug/ml after 48 hrs in presence of 80 ug/ml fluconazol by checkerboard assay relative to control; format: functional; method in brief: as §1
Candida albicans [5] = assay: Synergistic antifungal activity against Candida albicans ATCC 90028 at 80 ug/ml after 48 hrs in presence of 5 ug/ml fluconazol by checkerboard assay relative to control; format: functional; method in brief: as §1
Candida albicans [6] = assay: Synergistic antifungal activity against Candida albicans ATCC 90028 at 10 ug/ml after 48 hrs in presence of 1.25 ug/ml fluconazol by checkerboard assay relative to control; format: functional
Method in brief: (§2)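 Checkerboard per M27-A3 against ATCC 90028: fluconazole at 80–1.25 µg/mL horizontally and partner compound at 80–1.25 µg/mL vertically, 100 µL yeast inoculum per well, 35°C for 48 h. After 48 h, metabolic activity was measured by XTT reduction at 475 nm (660 nm reference) relative to untreated growth control. FIC index is the sum of the FICs; <1 was defined as synergism and >1 as antagonism.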

Candida albicans [7] = assay: Antifungal activity against Candida albicans ATCC 90028 at 0.25 ug/ml after 48 hrs relative to control; format: functional
Method in brief: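 Fluconazole (water stock, diluted in RPMI 1640) tested by CLSI M27-A3 broth microdilution against C. albicans ATCC 90028. Inoculum 1.8×10^3 cells/mL in RPMI 1640 buffered with MOPS, pH 7.0. Incubation at 35°C without agitation, read at 18 and 48 h. Growth by OD405 and visually; inhibition % calculated against solvent growth-control wells after subtracting sterility-control wells.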

Candida albicans [8] = assay: Antifungal activity against Candida albicans ATCC 90028 at 1 ug/ml after 48 hrs relative to control; format: functional
Method in brief: (§3)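 Planktonic broth microdilution per M27-A3 in MOPS-buffered RPMI 1640 (pH 7.0), final inoculum 1.8×10^3 cells/mL, compounds 0.0313–16 µg/mL from 1600 µg/mL stocks in ethanol or DMSO. Incubated at 35°C without agitation; OD405 read at 18 and 48 h. % inhibition was derived from test, sterility (no inoculum) and solvent growth-control wells. Amphotericin B at 0.5 µg/mL served as the 100% control.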

Candida albicans [9] = assay: Antifungal activity against Candida albicans ATCC 90028 assessed as metabolic activity at 40 ug/ml after 48 hrs in presence of 10 ug/ml fluconazol by XTT assay relative to control
Candida albicans [10] = assay: Synergistic antifungal activity against Candida albicans ATCC 90028 at 20 ug/ml after 48 hrs in presence of 80 ug/ml fluconazol by checkerboard assay relative to control; format: functional; method in brief: as §1
Candida albicans [11] = assay: Antifungal activity against Candida albicans ATCC 90028 assessed as inhibition of metabolic activity at 5 ug/ml after 48 hrs in presence of 1.25 ug/ml fluconazol by XTT assay relative to control; format: functional; conditions: values are per cent of control
Method in brief: (§4)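 Checkerboard against strain ATCC 90028, inoculum per M27-A3: fluconazole 80-1.25 µg/mL on one axis, tetrazole 80-1.25 µg/mL on the other. Plates at 35°C for 48 h, then XTT metabolic reduction read at 475 nm (660 nm reference). Activity is the drop in mean absorbance against untreated growth control. FICs and their summed FIC index are taken at 50% reduction in metabolic activity.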

Candida albicans [12] = assay: Antifungal activity against Candida albicans ATCC 90028 assessed as inhibition of metabolic activity at 5 ug/ml after 48 hrs in presence of 10 ug/ml fluconazol by XTT assay relative to control; format: functional; conditions: values are per cent of control; method in brief: as §4
Candida albicans [13] = assay: Antifungal activity against Candida albicans ATCC 90028 assessed as metabolic activity at 20 ug/ml after 48 hrs in presence of 10 ug/ml fluconazol by XTT assay relative to control
Candida albicans [14] = assay: Synergistic antifungal activity against Candida albicans ATCC 90028 at 1.25 ug/ml after 48 hrs in presence of 1.25 ug/ml fluconazol by checkerboard assay relative to control; format: functional; conditions: ATCC 90028, 48 h, read-out: GI; method in brief: as §2
Candida albicans [15] = assay: Antifungal activity against Candida albicans ATCC 90028 at 8 ug/ml after 18 hrs relative to control; format: functional; method in brief: as §3
Candida albicans [16] = assay: Synergistic antifungal activity against Candida albicans ATCC 90028 at 40 ug/ml after 48 hrs in presence of 1.25 ug/ml fluconazol by checkerboard assay relative to control; format: functional; method in brief: as §1
Candida albicans [17] = assay: Antifungal activity against Candida albicans ATCC 90028 assessed as metabolic activity at 40 ug/ml after 48 hrs in presence of 2.5 ug/ml fluconazol by XTT assay relative to control
Candida albicans [18] = assay: Synergistic antifungal activity against Candida albicans ATCC 90028 at 10 ug/ml after 48 hrs in presence of 20 ug/ml fluconazol by checkerboard assay relative to control; format: functional; method in brief: as §2

Structure (SMILES) | inhibition of growth at 5 µg/mL (Candida albicans [1]) [%] | growth inhibition (GI) (Candida albicans [2]) [%] | inhibition of growth at 80 µg/mL (Candida albicans [3]) [%] | Activity (Caco-2) [%] | growth inhibition (GI) (Candida albicans [4]) [%] | growth inhibition (GI) (Candida albicans [5]) [%] | growth inhibition (GI) (Candida albicans [6]) [%] | Activity (Candida albicans [7]) [%] | Activity (Candida albicans [8]) [%] | Metabolic activity (Candida albicans [9]) [%] | growth inhibition (GI) (Candida albicans [10]) [%] | residual activity (Candida albicans [11]) [%] | residual activity (Candida albicans [12]) [%] | Metabolic activity (Candida albicans [13]) [%] | inhibition of growth at 1.25 µg/mL (Candida albicans [14]) [%] | Activity (Candida albicans [15]) [%] | growth inhibition (GI) (Candida albicans [16]) [%] | Metabolic activity (Candida albicans [17]) [%] | growth inhibition (GI) (Candida albicans [18]) [%]
ClCCCn1nnnc1-c1ccccc1Cl | 98.8 | 99.67 | 99.8 | 25.49 | 99.54 | 99.27 | 99.86 | 99.62 | 98.22 | 70.86 | 99.33 | 79.99 | 66.6 | 68.01 | 99.7 | 99.44 | 99.93 | 75.66 | 99.61
CCOC(=O)CCn1nnc(-c2ccccc2)n1 | 99.1 | 99.77 | 99.6 | 50.46 | 99.58 | 99.18 | 99.72 | 98.7 | 97.51 | 56.45 | 99.25 | 88.02 | 69.35 | 59.93 | 99.8 | 99.01 | 99.56 | 61.61 | 99.46
Cc1ccc(-c2nnn(CCCN3CCOCC3)n2)cc1 | 98.7 | 99.54 | 99.5 | 27.73 | 99.59 | 97.8 | 97.81 | 98.68 | 96.58 | 28.26 | 99.26 | 100 | 81.48 | 46.94 | 99 | 99.97 | 99.57 | 26.03 | 98.99
